In ChEMBL document CHEMBL1144702, “Synthesis and structure-activity relationship studies on tryprostatin A, an inhibitor of breast cancer resistance protein” (Bioorg Med Chem, 2008):
Activity calls are given as the source filed them. No cut-off for these calls is given here.

Assays:
[1] = Cell cycle arrest in mouse tsFT210 cells assessed as accumulation at G2/M phase at 100 uM after 18 hrs by flow cytometry; type: functional, cell-based
In short: (§1)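 Synchronous-culture assay: tsFT210 cells seeded at 1x10^5 cells/mL, preincubated 1 h at 32 °C, then incubated with compound 18 h at 32 °C; morphology checked by microscopy; DNA content by flow cytometry after staining with 50 μg/mL propidium iodide, 0.1% sodium citrate, 0.2% NP-40; nuclei/chromosomes stained with Hoechst 33258 after KCl swelling and Carnoy fixation.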

[2] = Cell cycle arrest in mouse tsFT210 cells assessed as accumulation at G1 phase at 100 uM after 18 hrs by flow cytometry; type: functional, cell-based; in short: as §1
[3] = Antiproliferative activity against mouse tsFT210 cells after 48 hrs by WST-8 assay; type: functional, cell-based; conditions: tsFT210, 48 h
In short: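 tsFT210 cells (temperature-sensitive cdc2 mutant from mouse mammary carcinoma FM3A), kept in RPMI 1640 with 10% fetal calf serum at 32 °C; exponentially growing cells exposed to compound at 32 °C for 48 h, then WST-8 added for 4 h at 37 °C; absorbance at 450 nm read to estimate cell number; IC50 reported.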

MCF7 [4] = test: Cytotoxicity against human MCF7 cells at 10 uM after 72 hrs by Cell Titer 96 Aqueous Non-Radioactive assay; type: functional; conditions: MCF7, 72 h, read-out: Inhibition
In short: (§2)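 MCF7, NCI-H520 or PC-3 cells (RPMI-1640, 10% FBS) plated 1 × 10^4/well, 24 h at 37 °C, exposed 72 h to drug at 10 or 100 μM in DMSO or EtOH vehicle (controls usually 0.2%). Survival by MTS/PMS formazan absorbance at 490 nm, plate blank subtracted, as percent of vehicle wells; quadruplicate; etoposide or m-AMSA positive controls.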

HOP-92 = test: Cytotoxicity against human HOP92 cells; type: functional
CCRF-CEM = test: Cytotoxicity against human CCRF-CEM cells; type: functional
EKVX = test: Cytotoxicity against human EKVX cells; type: functional
PC-3 [5] = test: Cytotoxicity against human PC3 cells at 10 uM after 72 hrs by Cell Titer 96 Aqueous Non-Radioactive assay; type: functional; conditions: PC-3, 72 h, read-out: Inhibition; in short: as §2
[6] = Cytotoxicity against human H520 cells at 10 uM after 72 hrs by Cell Titer 96 Aqueous Non-Radioactive assay; type: functional; conditions: NCI-H520, 72 h, read-out: Inhibition; in short: as §2
[7] = Cytotoxicity against human H520 cells at 100 uM after 72 hrs by Cell Titer 96 Aqueous Non-Radioactive assay; type: functional; conditions: NCI-H520, 72 h, read-out: Inhibition; in short: as §2
UO-31 = test: Cytotoxicity against human UO31 cells; type: functional
COLO 205 = test: Cytotoxicity against human COLO205 cells; type: functional
OVCAR-3 = test: Cytotoxicity against human OVCAR-3 cells; type: functional
PC-3 [8] = test: Cytotoxicity against human PC3 cells at 100 uM after 72 hrs by Cell Titer 96 Aqueous Non-Radioactive assay; type: functional; conditions: PC-3, 72 h, read-out: Inhibition; in short: as §2
LOX IMVI = test: Cytotoxicity against human LOX IMVI cells; type: functional
BT-549 = test: Cytotoxicity against human BT549 cells; type: functional
MCF7 [9] = test: Cytotoxicity against human MCF7 cells after 72 hrs by Cell Titer 96 Aqueous Non-Radioactive assay; type: functional; conditions: MCF7, 72 h
In short: (§3)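 MCF7, NCI-H520 and PC-3 cells in RPMI-1640 + 10% FBS, 2 mM L-glutamine, 0.1 mM non-essential amino acids; 1 × 10^4 cells/well, 24 h at 37 °C, then drug in DMSO or EtOH (<1%) for 72 h. Cells under 50% survival at 100 μM retested over further concentrations for GI50. MTS/PMS read at 490 nm, blank subtracted, versus vehicle wells; quadruplicate or more.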

[10] = Inhibition of tubulin polymerization in presence of microtubule-associated proteins at 60 uM
In short: (§4)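 Tubulin containing MAPs in PME buffer (100 mM PIPES pH 6.9, 2 mM EGTA, 1 mM MgSO4) with GTP and drug in DMSO, tubulin added last; 37 °C, absorbance change at 351 nm over 10 min. Drug concentration varied across runs for delta absorbance versus concentration curves; colchicine standard curves made for each tubulin batch.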

[11] = Cytotoxicity against human […]; type: functional
IGROV-1 = test: Cytotoxicity against human IGROV1 cells; type: functional
SR = test: Cytotoxicity against human SR cells; type: functional
MCF7 [12] = test: Cytotoxicity against human MCF7 cells at 100 uM after 72 hrs by Cell Titer 96 Aqueous Non-Radioactive assay; type: functional; conditions: MCF7, 72 h, read-out: Inhibition; in short: as §2
[13] = Cytotoxicity against human HL60 (TB) cells; type: functional; conditions: HL-60
MOLT-4 = test: Cytotoxicity against human MOLT4 cells; type: functional
RPMI-8226 = test: Cytotoxicity against human RPMI8226 cells; type: functional
K562 = test: Cytotoxicity against human K562 cells; type: functional
DU-145 = test: Cytotoxicity against human DU145 cells; type: functional
PC-3 [14] = test: Cytotoxicity against human PC3 cells after 72 hrs by Cell Titer 96 Aqueous Non-Radioactive assay; type: functional; conditions: PC-3, 72 h; in short: as §3
[15] = Inhibition of tubulin polymerization in presence of microtubule-associated proteins; in short: as §4
HT-29 = test: Cytotoxicity against human HT29 cells; type: functional

CC(C)=CCc1[nH]c2cc(N=[N+]=[N-])ccc2c1C[C@@H]1NC(=O)[C@@H]2CCCN2C1=O
Activity [1]: Active | Activity [2]: Active | IC50 [3]: 60 µM

CC(C)=CCc1[nH]c2ccccc2c1C[C@H]1NC(=O)[C@@H]2CCCN2C1=O
cell survival (% of vehicle control) at 10 µM (MCF7 [4]): > 100% | GI50 (HOP-92): 2.94 µM | GI50 (CCRF-CEM): 22.2 µM | GI50 (EKVX): 20.7 µM | percent cell survival relative to vehicle control at 10 µM (PC-3 [5]): 97.3% | percent cell survival relative to vehicle at 10 µM [6]: > 100% | cell survival (% of vehicle control) at 100 µM [7]: 76.5% | GI50 (UO-31): 45.7 µM | GI50 (COLO 205): 39.3 µM | GI50 (OVCAR-3): 28.7 µM | percent cell survival at 100 µM (PC-3 [8]): 68.5% | GI50 (LOX IMVI): 17.8 µM | GI50 (BT-549): 26.9 µM | GI50 (MCF7 [9]): 25.9 µM | inhibition [10]: < 2% | GI50 [11]: 49.6 µM | GI50 (IGROV-1): 32.3 µM | GI50 (SR): 25.4 µM | cell survival (% of vehicle control) at 100 µM (MCF7 [12]): > 100% | GI50 [13]: 55.7 µM | GI50 (MOLT-4): 34.9 µM | GI50 (RPMI-8226): 18.6 µM | GI50 (K562): 31.8 µM | GI50 (DU-145): 59.5 µM | GI50 (PC-3 [14]): 24.8 µM

COc1ccc2c(C[C@@H]3NC(=O)[C@@H]4CCCN4C3=O)cn(CC=C(C)C)c2c1
IC50 [3]: > 100 µM

COc1ccc2c(C[C@@H]3NC(=O)[C@@H]4CCCN4C3=O)c(Cl)[nH]c2c1
IC50 [3]: > 100 µM

COc1ccc2c(C[C@@H]3NC(=O)[C@@H]4CCCN4C3=O)c(Br)[nH]c2c1
IC50 [3]: 96 µM

COc1ccc2c(C[C@@H]3NC(=O)[C@H](C(C)C)NC3=O)c(CC=C(C)C)[nH]c2c1
Activity [1]: Active | Activity [2]: Active | IC50 [3]: 19 µM

COc1ccc2c(C[C@@H]3NC(=O)[C@@H]4CCCN4C3=O)c(Cc3ccccc3)[nH]c2c1
IC50 [3]: > 100 µM

C=CCn1c(CC=C(C)C)c(C[C@@H]2NC(=O)[C@@H]3CCCN3C2=O)c2ccc(OC)cc21
IC50 [3]: 75 µM

COc1ccc2c(C[C@@H]3NC(=O)[C@H](C(C)C)NC3=O)c[nH]c2c1
IC50 [3]: > 100 µM

COc1ccc2c(C[C@@H]3NC(=O)[C@@H]4CCCN4C3=O)c(CC=C(C)C)n(Cc3ccccc3)c2c1
IC50 [3]: 55 µM

C=CCc1[nH]c2cc(OC)ccc2c1C[C@@H]1NC(=O)[C@@H]2CCCN2C1=O
Activity [1]: Active | Activity [2]: Active | IC50 [3]: 60 µM

COc1cc2c(c(OC)c1OC)-c1ccc(OC)c(=O)cc1[C@@H](NC(C)=O)CC2 [COLCHICINE]
IC50 [15]: 44.9 µM

C=CCn1cc(C[C@@H]2NC(=O)[C@@H]3CCCN3C2=O)c2ccc(OC)cc21
Activity [2]: Active | IC50 [3]: 62 µM

COc1ccc2c(C[C@@H]3NC(=O)[C@@H]4CCCN4C3=O)cn(C)c2c1
IC50 [3]: > 100 µM

COc1ccc2c(C[C@@H]3NC(=O)[C@@H]4CCCN4C3=O)c[nH]c2c1
IC50 [3]: > 100 µM

COc1ccc2c(C[C@@H]3NC(=O)[C@@H]4CCCN4C3=O)cn(Cc3ccccc3)c2c1
Activity [2]: Active | IC50 [3]: 46 µM

COc1ccc2c(C[C@@H]3NC(=O)[C@H](Cc4ccccc4)NC3=O)c(CC=C(C)C)[nH]c2c1
IC50 [3]: 10 µM

CC(C)=CCc1[nH]c2cc([N+](=O)[O-])ccc2c1C[C@@H]1NC(=O)[C@@H]2CCCN2C1=O
IC50 [3]: > 100 µM

COC(=O)/C=C/c1[nH]c2cc(OC)ccc2c1C[C@@H]1NC(=O)[C@@H]2CCCN2C1=O
IC50 [3]: > 100 µM

CC(C)=CCc1[nH]c2ccccc2c1C[C@@H]1NC(=O)[C@@H]2CCCN2C1=O [TRYPROSTATIN B]
cell survival (% of vehicle control) at 10 µM (MCF7 [4]): 88.2% | GI50 (HOP-92): 43.1 µM | GI50 (CCRF-CEM): > 100 µM | GI50 (EKVX): > 100 µM | percent cell survival relative to vehicle control at 10 µM (PC-3 [5]): 95.5% | percent cell survival relative to vehicle at 10 µM [6]: 77.6% | cell survival (% of vehicle control) at 100 µM [7]: 60.5% | GI50 (UO-31): > 100 µM | GI50 (COLO 205): > 100 µM | GI50 (OVCAR-3): > 100 µM | percent cell survival at 100 µM (PC-3 [8]): 68.9% | GI50 (LOX IMVI): > 100 µM | GI50 (BT-549): 58.2 µM | GI50 (MCF7 [9]): > 100 µM | GI50 [11]: > 100 µM | GI50 (IGROV-1): > 100 µM | GI50 (SR): 50.6 µM | cell survival (% of vehicle control) at 100 µM (MCF7 [12]): 66.7% | GI50 [13]: > 100 µM | GI50 (MOLT-4): > 100 µM | GI50 (RPMI-8226): > 100 µM | GI50 (K562): 56.1 µM | IC50 [15]: > 700 µM | GI50 (DU-145): > 100 µM | GI50 (PC-3 [14]): > 100 µM

COc1ccc2c(C[C@H]3NC(=O)[C@@H]4CCCN4C3=O)c(CC=C(C)C)[nH]c2c1
cell survival (% of vehicle control) at 10 µM (MCF7 [4]): > 100% | GI50 (CCRF-CEM): 11.9 µM | GI50 (EKVX): > 50 µM | percent cell survival relative to vehicle control at 10 µM (PC-3 [5]): > 100% | percent cell survival relative to vehicle at 10 µM [6]: > 100% | cell survival (% of vehicle control) at 100 µM [7]: > 100% | GI50 (UO-31): 27.3 µM | GI50 (COLO 205): 12.4 µM | GI50 (OVCAR-3): > 50 µM | percent cell survival at 100 µM (PC-3 [8]): > 100% | GI50 (LOX IMVI): 33.5 µM | GI50 (BT-549): 9.77 µM | GI50 (MCF7 [9]): 25.5 µM | inhibition [10]: < 2% | GI50 [11]: 13 µM | GI50 (IGROV-1): > 50 µM | GI50 (HT-29): 16.1 µM | GI50 (SR): 11.3 µM | cell survival (% of vehicle control) at 100 µM (MCF7 [12]): > 100% | GI50 [13]: 35 µM | GI50 (MOLT-4): 12.2 µM | GI50 (RPMI-8226): 7.76 µM | GI50 (K562): 17.7 µM | GI50 (DU-145): 40 µM | GI50 (PC-3 [14]): 21.7 µM

CC(C)=CCc1[nH]c2cc(N=C=S)ccc2c1C[C@@H]1NC(=O)[C@@H]2CCCN2C1=O
Activity [1]: Active | Activity [2]: Active | IC50 [3]: 50 µM

CC(C)=CCc1[nH]c2cc(N)ccc2c1C[C@@H]1NC(=O)[C@@H]2CCCN2C1=O
IC50 [3]: > 100 µM
